From ChEMBL document CHEMBL4011639, “Discovery of Novel Nucleotide Prodrugs with Improved Potency Against HCV Variants Carrying NS5B S282T Mutation” (J Med Chem, 2017) come the findings set out here.

Usually EC50 stands for the concentration needed to bring the measured effect to its halfway point. A higher EC50 goes with lower potency in that assay. What is called half-life is the time in which the quantity being followed falls by half. Low values mean fast loss, high ones slow loss.

The test system of data set [1] is Huh-7. The experiment in a line: Cytotoxicity against human HuH7 cells assessed as reduction in cell viability up to 100 uM after 72 hrs by Cell Titer-Fluor Cell assay. Type of data set: cell-based. Conditions: huh-7, 72 h. Put shortly:
(§1)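 Huh7 cells carrying HCV genotype 1b replicon, 8000 per well, in duplicate 3-fold dilution series with 0.5% DMSO final; 72 h at 37 °C, 5% CO2. Viability read by Cell Titer-Fluor fluorescence after 5 min; replicon inhibition read by Bright-Glo luciferase luminescence in the same wells. EC50 and CC50 come from curve fitting.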

The nature of data set [2]: Inhibition of wild type NS5B in HCV genotype 1b replicon expressed in human HuH7 cells after 72 hrs by bright Glo-luciferase reporter gene assay. Type of data set: cell-based, Hepatitis C virus subtype 1b. Conditions: Hepatitis C virus, Huh-7, 72 h. The gist of the method:
as §1
In general terms: Replicon systems follow genome replication, usually without infectious particles.

Data set [3] has as its system Hepatitis C virus subtype 1b. The experiment in a line: Ratio of EC50 for HCV genotype 1b replicon NS5B S282T mutant to EC50 for wild type HCV genotype 1b replicon NS5B. Put shortly: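 Huh7 cells carrying wild-type or S282T mutant HCV genotype 1b replicon, 8000 cells per well, exposed to 3-fold compound dilution series (0.5% DMSO final, duplicates) for 72 h at 37 °C, 5% CO2. Replicon activity read by Bright-Glo luciferase luminescence. EC50 averaged from duplicate determinations; ratio taken as S282T EC50 over wild-type EC50.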

Data set [4] is described as follows: Half life in human plasma […] by LC/MS/MS analysis. Type of data set: ADME, cell-free. The gist of the method:
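Pooled human plasma adjusted to pH 7.4 and prewarmed, then spiked to 2 μM final from a 200 μM DMSO working solution, in duplicate. Sampled at 0, 10, 30, 60 and 120 min and quenched with acetonitrile containing tolbutamide and buspirone. LC/MS/MS (MRM) peak area ratios; ke from linear regression of the initial linear phase, t1/2 = ln2/ke.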

Data set [5] is described as follows: Half life in human liver S9 fraction at 10 uM by LC/MS/MS analysis. The class given is ADME. Put shortly: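 Compound at 10 μM working solution (1% DMSO, 5% MeOH in 100 mM Tris) incubated at 37 °C with human liver S9 at 1 mg protein/mL final. Reactions stopped with cold acetonitrile containing tolbutamide internal standard at 0, 5, 10, 20, 30 and 60 min. Parent measured by LC/MS/MS (MRM) as analyte/IS peak area ratio, given as percent remaining versus 0 min; half-life fitted.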

For the molecule `CC(C)OC(=O)[C@H](C)N[P@](=O)(OC[C@H]1O[C@@H](n2ccc(NC(=O)C(C)(C)Oc3ccc(Cl)cc3)nc2=O)[C@](C)(F)[C@@H]1O)Oc1ccccc1`, in data set [1], the Activity entry was “Non-Toxic”. In addition, the EC50 in data set [2] is 4020 nM.
As to `COc1ccc(C(=O)Nc2ccn([C@@H]3O[C@H](CO[P@@](=O)(N[C@@H](C)C(=O)OC(C)C)Oc4ccccc4)[C@@H](O)[C@@]3(C)F)c(=O)n2)cc1`, in data set [1], the Activity result is “Non-Toxic”. Besides, the EC50 in data set [2] was > 10000 nM.
Taken in the same sequence, the figures for `CC(C)OC(=O)[C@H](C)N[P@](=O)(OC[C@H]1O[C@@H](n2ccc(NC(=O)C3CC3)nc2=O)[C@](C)(F)[C@@H]1O)Oc1ccccc1` were “Non-Toxic” and 2250 nM.
As to `CCC(CC)OC(=O)Nc1ccn([C@@H]2O[C@H](CO[P@@](=O)(N[C@@H](C)C(=O)OC(C)C)Oc3ccccc3)[C@@H](O)[C@@]2(C)F)c(=O)n1`, the Activity result in data set [1] is given as “Non-Toxic”. In addition, the EC50 in data set [2] is > 10000 nM.
Taken in the same sequence, the figures for `CC(C)OC(=O)[C@H](C)N[P@](=O)(OC[C@H]1O[C@@H](n2ccc(NC(=O)OC3CCCCC3)nc2=O)[C@](C)(F)[C@@H]1O)Oc1ccccc1` were “Non-Toxic” and > 10000 nM.
Taken in the same sequence, the figures for `CC(C)OC(=O)[C@H](C)N[P@](=O)(OC[C@H]1O[C@@H](n2ccc(NC(=O)c3ccccc3)nc2=O)[C@](C)(F)[C@@H]1O)Oc1ccccc1` were “Non-Toxic” and 1990 nM.
The matching figures for `CCCCC(=O)Nc1ccn([C@@H]2O[C@H](CO[P@@](=O)(N[C@@H](C)C(=O)OC(C)C)Oc3ccccc3)[C@@H](O)[C@@]2(C)F)c(=O)n1`: “Non-Toxic” and 190 nM.
As for `CCCC(CCC)C(=O)Nc1ccn([C@@H]2O[C@H](CO[P@@](=O)(N[C@@H](C)C(=O)OC(C)C)Oc3ccccc3)[C@@H](O)[C@@]2(C)F)c(=O)n1`, the Activity result in data set [1] was “Non-Toxic”. Also, in data set [2], the 50% effective concentration (EC50) stood at 1640 nM.
The matching figures for `CCOC(=O)Nc1ccn([C@@H]2O[C@H](CO[P@@](=O)(N[C@@H](C)C(=O)OC(C)C)Oc3ccccc3)[C@@H](O)[C@@]2(C)F)c(=O)n1`: “Non-Toxic” and 8360 nM.
Taken in the same sequence, the figures for `CC(C)OC(=O)[C@H](C)N[P@](=O)(OC[C@H]1O[C@@H](n2ccc(NC(=O)/C=C/c3ccccc3)nc2=O)[C@](C)(F)[C@@H]1O)Oc1ccccc1` were “Non-Toxic” and 4080 nM.
As for `CC(C)OC(=O)[C@H](C)N[P@](=O)(OC[C@H]1O[C@@H](n2ccc(N)nc2=O)[C@](C)(F)[C@@H]1O)Oc1ccccc1`, the Ratio EC50 in data set [3] turned out to be 4.1. The half-life in data set [4] was > 3.85 h. Further, in data set [1], the Activity result is “Non-Toxic”. For the same molecule, the half-life at 10 µM in data set [5] came to 1.78 h. Further, the response in data set [2] was half-maximal at 660 nM (EC50).
Turning to `CC(C)CCC(=O)Nc1ccn([C@@H]2O[C@H](CO[P@@](=O)(N[C@@H](C)C(=O)OC(C)C)Oc3ccccc3)[C@@H](O)[C@@]2(C)F)c(=O)n1`, in data set [1], the Activity result is given as “Non-Toxic”. The concentration for a half-maximal effect (EC50) in data set [2] turned out to be 670 nM.
For `CC(C)OC(=O)[C@H](C)N[P@](=O)(OC[C@H]1O[C@@H](n2ccc(=O)[nH]c2=O)[C@](C)(F)[C@@H]1O)Oc1ccccc1` [SOFOSBUVIR], the Ratio EC50 in data set [3] amounted to 8.1. Besides, the half-life in data set [4] is > 3.85 h. Also, the Activity result in data set [1] was “Non-Toxic”. Also, in data set [5], the half-life at 10 µM turned out to be 0.802 h. Moreover, the EC50 in data set [2] was found to be 150 nM.
For the molecule `CCCCOC(=O)Nc1ccn([C@@H]2O[C@H](CO[P@@](=O)(N[C@@H](C)C(=O)OC(C)C)Oc3ccccc3)[C@@H](O)[C@@]2(C)F)c(=O)n1`, in data set [1], the Activity result is “Non-Toxic”. For the same molecule, the response in data set [2] was half-maximal at 2610 nM (EC50).
For the molecule `CC(C)OC(=O)[C@H](C)N[P@](=O)(OC[C@H]1O[C@@H](n2ccc(NC(=O)Cc3ccccc3)nc2=O)[C@](C)(F)[C@@H]1O)Oc1ccccc1`, the Activity result in data set [1] is reported as “Non-Toxic”. The EC50 in data set [2] stood at 1320 nM.
The matching figures for `CCCCCCOC(=O)Nc1ccn([C@@H]2O[C@H](CO[P@@](=O)(N[C@@H](C)C(=O)OC(C)C)Oc3ccccc3)[C@@H](O)[C@@]2(C)F)c(=O)n1`: “Non-Toxic” and > 10000 nM.
Taken in the same sequence, the figures for `CC(=O)Nc1ccn([C@@H]2O[C@H](CO[P@@](=O)(N[C@@H](C)C(=O)OC(C)C)Oc3ccccc3)[C@@H](O)[C@@]2(C)F)c(=O)n1` were “Non-Toxic” and 1040 nM.
The matching figures for `CCCCCC(=O)Nc1ccn([C@@H]2O[C@H](CO[P@@](=O)(N[C@@H](C)C(=O)OC(C)C)Oc3ccccc3)[C@@H](O)[C@@]2(C)F)c(=O)n1`: “Non-Toxic” and 250 nM.
On to `CC(C)OC(=O)[C@H](C)N[P@](=O)(OC[C@H]1O[C@@H](n2ccc(NC(=O)C3CCCCC3)nc2=O)[C@](C)(F)[C@@H]1O)Oc1ccccc1`, for which the Activity result in data set [1] was “Non-Toxic”. In addition, the EC50 in data set [2] stood at 4200 nM.
The matching figures for `CC(C)OC(=O)[C@H](C)N[P@](=O)(OC[C@H]1O[C@@H](n2ccc(NC(=O)C(C)C)nc2=O)[C@](C)(F)[C@@H]1O)Oc1ccccc1`: “Non-Toxic” and 2200 nM.
Taken in the same sequence, the figures for `CC(C)OC(=O)[C@H](C)N[P@](=O)(OC[C@H]1O[C@@H](n2ccc(NC(=O)OCc3ccccc3)nc2=O)[C@](C)(F)[C@@H]1O)Oc1ccccc1` were “Non-Toxic” and > 10000 nM.
Taken in the same sequence, the figures for `CC(C)OC(=O)[C@H](C)N[P@](=O)(OC[C@H]1O[C@@H](n2ccc(NC(=O)c3ccc(Cl)cc3)nc2=O)[C@](C)(F)[C@@H]1O)Oc1ccccc1` were “Non-Toxic” and 1920 nM.
In the case of `CCC(=O)Nc1ccn([C@@H]2O[C@H](CO[P@@](=O)(N[C@@H](C)C(=O)OC(C)C)Oc3ccccc3)[C@@H](O)[C@@]2(C)F)c(=O)n1`, the Activity entry in data set [1] is “Non-Toxic”. This molecule also displayed an EC50 in data set [2] of 1480 nM.
In the case of `CCC(CC)C(=O)Nc1ccn([C@@H]2O[C@H](CO[P@@](=O)(N[C@@H](C)C(=O)OC(C)C)Oc3ccccc3)[C@@H](O)[C@@]2(C)F)c(=O)n1`, in data set [1], the Activity result is “Non-Toxic”. Besides, in data set [2], the EC50 is > 10000 nM.
Taken in the same sequence, the figures for `CC(C)C(=O)OC[C@H]1O[C@@H](n2ccc(N)nc2=O)[C@](C)(F)[C@@H]1OC(=O)C(C)C` [MERICITABINE] were “Non-Toxic” and 1110 nM.
Taken in the same sequence, the figures for `CC(C)OC(=O)[C@H](C)N[P@](=O)(OC[C@H]1O[C@@H](n2ccc(NC(=O)CCc3ccccc3)nc2=O)[C@](C)(F)[C@@H]1O)Oc1ccccc1` were “Non-Toxic” and 1470 nM.
The matching figures for `CC(C)COC(=O)Nc1ccn([C@@H]2O[C@H](CO[P@@](=O)(N[C@@H](C)C(=O)OC(C)C)Oc3ccccc3)[C@@H](O)[C@@]2(C)F)c(=O)n1`: “Non-Toxic” and > 10000 nM.
Consider `CC(C)OC(=O)[C@H](C)N[P@](=O)(OC[C@H]1O[C@@H](n2ccc(NC(=O)C3CCC3)nc2=O)[C@](C)(F)[C@@H]1O)Oc1ccccc1`, for which the Activity result in data set [1] is “Non-Toxic”. In data set [2], this molecule came in with an EC50 of 190 nM.
The matching figures for `CCCCCOC(=O)Nc1ccn([C@@H]2O[C@H](CO[P@@](=O)(N[C@@H](C)C(=O)OC(C)C)Oc3ccccc3)[C@@H](O)[C@@]2(C)F)c(=O)n1`: “Non-Toxic” and > 10000 nM.
Taken in the same sequence, the figures for `CCCOC(=O)Nc1ccn([C@@H]2O[C@H](CO[P@@](=O)(N[C@@H](C)C(=O)OC(C)C)Oc3ccccc3)[C@@H](O)[C@@]2(C)F)c(=O)n1` were “Non-Toxic” and 6010 nM.
For the molecule `CC(C)OC(=O)Nc1ccn([C@@H]2O[C@H](CO[P@@](=O)(N[C@@H](C)C(=O)OC(C)C)Oc3ccccc3)[C@@H](O)[C@@]2(C)F)c(=O)n1`, in data set [1], the Activity entry is reported as “Non-Toxic”. The molecule also returned an EC50 in data set [2] of 3870 nM.
